The sample as a whole holds a higher share of hits than the screen did.
Ab BasE inh: BasE siderophore biosynthesis inhibition. purified BasE, fluorescence polarization binding displacement. 84,000 tested, 0.1% active. inhibition, % (concentration not given with the values). AID 485350; in the data active = inhibition above about 25%, passing the limit was not always enough;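 also: 0% = negative plate control signal and 100% = positive plate control signal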
KSHV LANA nucl: inhibitors of KSHV LANA binding to nucleosomes; FITC-LANA1-23 / chicken nucleosome fluorescence polarization; hits give low values; z-score (no concentration beside the values); 51,000 tested, 0.3% active;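 active = both repeat wells score below -2 in polarization z-score versus plate sample wells, excluding overly bright wells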
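Material: Purified chicken nucleosomes with FITC-labelled LANA N-terminal peptide (1-23) | Reagent: 50 nM FITC-LANA1-23 probe | Medium: TEN-BT buffer, pH 7.5 | Times: 10–45 min incubation at room temperature | Detection: Fluorescence polarization | Replication: Duplicates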
* hit, by the source's call; . = no result given.

SMILES	Ab BasE inh	KSHV LANA nucl
CCn1cc(C(=O)NC)c(=O)c2ccc(C)nc21	2	.
O=C(Oc1cccc2cccnc12)c1cc(C(F)(F)F)cc(C(F)(F)F)c1	42*	.
CC1=CC(=O)C2(C)C3CCC4CC(=O)CCC4(C)C3=CCC2S1(=O)=O (centres undefined)	2	-0.29
Cc1nonc1NC(=O)CSc1ccccn1	57*	0.42
CC(C)n1ncc2c(C(=O)OCc3ccc(C#N)cc3)cc(-c3ccccc3)nc21	-2	.
CC(C)C(NS(=O)(=O)c1ccc2c(c1)OCCO2)C(=O)OCc1nnc(-c2ccccc2)o1 (centres undefined)	0	.
CCN1CC=C2C(C#N)=C(N)C(C#N)(C#N)C(C)C2C1 (centres undefined)	6	-2.5*
Cc1cc(C(=O)O)ccc1-n1c(C)ccc1C	3	0.2
C1COCCNCCOCCN1	-2	-2.6*
CN1CCN(c2nc(C#N)c(C#N)nc2C(C#N)=C2Nc3ccccc3N2)CC1	1	-1.6
CC(=O)NCc1ccc(C(=O)CSc2nc3c(Cl)cc(Cl)cc3[nH]2)o1	0	.
CN(C)c1ccc(C(=O)NCCc2ccccc2)cc1	-2	.
Nc1ccc2c(c1)CCC2=O	2	0.82

Screening results deposited in PubChem BioAssay by ICCB-Longwood Screening Facility, Harvard Medical School.
